Source: PubChem (several laboratories)
This is a sample that favours compounds with a hit; in the whole collection about 12% have one here.
ABCB1 inh = human ABCB1 inhibition, ABCG2 as counter-screen; actives 0.067% (n = 190,000); CCRF-Adr cells, JC-1 efflux, flow cytometry; inhibition, % at 6.6 µM; P08183; in the data active = inhibition above about 40%;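 also: 0% = vehicle and 100% = reference inhibitor; higher value means more JC-1 retained so stronger ABCB1 efflux block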
RAM inhibit = inhibitors of the yeast RAM network | AID 868 | S. cerevisiae dse1pr::URA3 reporter, 5-FOA growth OD615, 2 d; analog-sensitive cbk1-as2 kinase mutant strain | inhibition, % at 50 µM | actives 1.8% (n = 190,000);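 active = inhibition above a set limit, 3 SD over mean compound inhibition, cut at about 8.4% in these data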;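 also: 0% = DMSO-only wells with no growth and 100% = 10 µM 1-NA-PP1 full growth; inhibition rescues growth on 5-FOA so higher OD means more RAM inhibition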
L major viab = reduces viability of Leishmania major promastigotes; inhibition, % at 10 µM; resazurin fluorescence viability; actives 9% (n = 200,000); in the data active = inhibition above about 50%;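 also: promastigotes grown with compound for 44 hours at 28 °C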
WT yeast gro inh = growth inhibition of WT yeast, mitochondrial fusion screen; inhibition, % at 10 µM; mitochondrial fusion phenotypic screen, WT strain; AID 1362; actives 2.1% (n = 190,000); in the data active = inhibition above about 58%; tested in S. cerevisiae
ABCG2 block = human ABCG2 inhibition, ABCB1 as counter-screen; IgMXP3 cells, JC-1 efflux, flow cytometry; Q9UNQ0; inhibition, % at 6.6 µM; AID 1325; actives 0.1% (n = 190,000);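 active = inhibition above 80%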;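 also: 0% = DMSO and 100% = nicardipine control wells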
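Read-out basis: Efflux inhibition in percent versus controls | Test system: ABCG2 IgMXP3 and barcoded ABCB1 CCRF-Adr cell mix | Quantity: 3 million cells/mL in well | Schedule: 10 min at 25 °C | Control set: Nicardipine as high control, DMSO as low control | Reagent: JC-1 as fluorescent efflux pump substrate | Signal: Flow cytometry of retained JC-1 fluorescence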
* = called active by the depositor; . = no result given.

SMILES	ABCB1 inh	RAM inhibit	L major viab	WT yeast gro inh	ABCG2 block
CC1CCN(CCOCCOc2ccc(Cl)cc2Br)CC1	3	1	101*	14	5
CC(C)(C)c1ccc(S(=O)(=O)O/N=C2/CCCCC2c2ccc([N+](=O)[O-])cc2[N+](=O)[O-])cc1 (centres undefined)	1	-1	53*	4	1
Clc1ccc(CSCCc2ccncc2)cc1	0	1	22	2	1
CCOC(=O)c1c(-c2ccccc2)oc2cc(CN(C)C)c(O)c(CN(C)C)c12	.	.	100*	.	.
O=C1COc2ccc(N3C(=O)C=CC3=O)cc2N1	2	2	-2	4	9
O=C(C[n+]1cccc(NC(=O)c2ccccc2)c1)c1ccccc1	0	1	3	11	1
COc1ccc(N/N=C(/N=Nc2nc(C)cc(=O)[nH]2)c2ccccc2)cc1	3	2	100*	47	7
CC(=O)c1ccc(N(C(=O)Cc2c[nH]c3ccccc23)C(C(=O)NC2CCCCC2)c2cccs2)cc1 (centres undefined)	1	0	6	-1	1
CC(C)(C)NC(=O)CCCSc1nc2ccccc2s1	0	1	22	0	19
COCCn1c(-c2ccccc2)cnc1SCC(=O)Nc1cccc2ccccc12	1	-1	15	20	0
COc1cccc(-c2nc(NC(C)C)c3ccccc3n2)c1O	0	2	56*	56	1
CC(C)c1cc(N=NC(N)=O)cc(C(C)C)c1O	0	5	-3	-3	2
COc1ccc(OC)c(/C(O)=C/C(=O)C(=O)Nc2ccccc2OC)c1	-1	3	96*	5	-2
O=c1c(Cl)c(NCc2ccc(F)cc2)cnn1C12CC3CC(CC(C3)C1)C2	2	2	73*	3	17
CS(=O)(=O)N(Cc1ccc(Cl)cc1)c1ccc(C(=O)N2CCN(c3ccccc3)CC2)cc1	1	3	13	27	12
CCOC(=O)C1=C(C)N=C2c3ccccc3C(=O)C2C1c1ccc(Cl)cc1 (centres undefined)	0	2	96*	48	0
S=c1[nH]nc(C2CCCCC2)n1/N=C/c1ccccn1	0	1	3	-4	-1
N/C(=N\OC(=O)CSc1ccccc1)c1ccc([N+](=O)[O-])cc1	1	1	64*	45	24
COc1ccc(/C=N/Nc2ccc(C(F)(F)F)cc2[N+](=O)[O-])cc1O	0	10*	-10	13	23
COc1ccc(OCC(O)CN(CCO)CC(O)Cn2ccc3ccccc32)cc1 (centres undefined)	1	0	-2	-15	3
CC1CCN(CC(O)COc2ccc(F)cc2)CC1 (centres undefined)	0	0	30	11	-1
COC(=O)c1ccc(C(=O)OC)c(NC(=O)c2cc3ccccc3o2)c1	.	.	-6	.	.
CC(=O)Nc1ccc(C(=O)OCC(=O)N(Cc2ccccc2)C(C)(C)C)cc1	2	0	67*	-4	12
C=CCc1ccccc1OCC(O)CN1CCN(C(=O)OCC)CC1 (centres undefined)	3	0	68*	-1	8
CCOc1ccc(C(=O)N/N=C(\c2ccccc2)c2ccccn2)cc1	0	7	99*	69*	1
SMILES	ABCB1 inh	RAM inhibit	L major viab	WT yeast gro inh	ABCG2 block
COc1ccc(Cc2nc3c4c(ncn3n2)Oc2c(ccc3ccccc23)C4c2ccc(OC)c(OC)c2)cc1 (centres undefined)	12	8	31	-8	7
O=[N+]([O-])c1ccc2nc(-c3ccc(OC(F)F)cc3)cn2c1	0	3	-4	-7	1
COc1ccc(CCNC(=O)CCC(=O)Nc2ccc3nc(N4CCN(C)CC4)cc(C)c3c2)cc1OC	0	3	-3	14	0
CC1(C)NC(=O)N(CCCCOc2ccc(Cl)cc2)C1=O	0	-1	-4	-10	16
Cc1ccc2cc(CN(Cc3ccccc3)Cc3nnnn3C3CCCC3)c(=O)[nH]c2c1	2	4	69*	54	3
CC(O/N=C/c1ccc(OC(F)F)cc1)C(=O)Nc1cccc(S(=O)(=O)N2CCOCC2)c1 (centres undefined)	2	4	11	-4	7
Cc1cccc(N2CCN(C(c3cccs3)c3nnnn3C(C)(C)C)CC2)c1C (centres undefined)	1	3	76*	47	2
COc1ccc(NC(=O)c2ccc(CN3CCN(c4ccccc4)CC3)cc2)cc1OC	2	0	3	9	7
Cc1ccc(NC(=S)N2CCCC(c3nc4ccccc4[nH]3)C2)cc1 (centres undefined)	1	0	89*	20	13
COc1ccccc1NS(=O)(=O)c1cccc(C(=O)N/N=C/c2ccc3c(c2)OCCO3)c1	0	2	-5	-12	-2
COc1ccc(COc2cc(-c3cccc(OC)c3)nc3ccc(NC(=O)c4ccc(N(C)C)cc4)cc23)cc1	-1	6	84*	9	-4
O=S(=O)(c1cnccc1N1CCN(/N=C/c2ccc(Cl)cc2)CC1)N1CCCCC1	1	3	79*	-8	3
COCCC1CCCCN1Cc1cn(-c2ccccc2)nc1-c1ccc2c(c1)OCO2 (centres undefined)	1	1	28	12	0
CCOc1cc(C2C(C#N)=C(N)SC(N)=C2C#N)ccc1OCCN1CCOCC1	0	0	-2	-9	-1
Cc1ccc(C(=O)N/C(=C\c2cccs2)C(=O)NCC2CCCO2)cc1C (centres undefined)	1	1	33	-6	5
Cc1ccc2c(c1)-c1[nH]c(=S)ncc1CS2	-1	3	21	2	-1
C#CCOCCOCCOCCNc1nc(N2CCN(C(=O)[C@H](Cc3cc4ccccc4[nH]3)n3cc([C@@H](N)C(C)CC)nn3)CC2)nc(N2CCN(C(=O)[C@H](Cc3cc4ccccc4[nH]3)n3cc([C@@H](N)CC(C)C)nn3)CC2)n1 (some centres undefined)	0	2	-5	-18	-1
COc1ccc(S(=O)(=O)N(CC(=O)NCC2CCCO2)c2ccc(F)cc2)cc1OC (centres undefined)	0	-1	-2	34	0
CC(C(=O)Nc1ccc2c(c1)OCO2)N(c1ccc(Cl)cc1)S(C)(=O)=O (centres undefined)	0	0	97*	3	35
COC(=O)c1ccc(C2NC(=S)N(c3ccccc3)C(C)=C2C(=O)Nc2ccccc2OC)cc1 (centres undefined)	2	2	72*	4	4
Cc1ccc(C(C)C)c(OCc2ccc(C(=O)N/N=C/c3ccc(O)cc3O)cc2)c1	0	4	100*	61*	0
O=C(/C=C/c1ccc(Cl)cc1Cl)N1CCN(c2ccc([N+](=O)[O-])c(N3CCOCC3)c2)CC1	21	3	10	10	4
Cc1cc(Cl)ccc1N(CC(=O)NCc1ccc2c(c1)OCO2)S(C)(=O)=O	1	0	1	5	1
O=C1C2C3C=CC(C4CC34)C2C(=O)N1/N=C/c1ccc(-c2ccc(Cl)cc2[N+](=O)[O-])o1 (centres undefined)	1	2	59*	23	14
C/C(=C/C(=O)O)C(=O)Nc1cccc(C(F)(F)F)c1	1	5	0	2	7
CCOc1ccccc1NS(=O)(=O)c1cn(C)nc1C	0	1	-8	-2	-1
CCn1c2ccccc2c2nc3ccccc3nc21	0	4	4	10	2
Clc1ccc(SCCOCCN2CCCCC2)cc1	0	-1	98*	12	2
O=C(CCn1cnc2ccccc2c1=O)Nc1cccc(Cl)c1Cl	0	2	17	-8	1
C/C=C/c1ccc(OCCCCOc2ccc(OC)cc2)c(OC)c1	1	10*	35	-11	13
